How the values were obtained:
[1] = Drug degradation in KCl/HCl buffer assessed as 5-OMe-uridine-H-phosphonate formation by 31P-NMR analysis at pH 1.4; format: physicochemical
Outline: (§1)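 Sodium salt dissolved in KCl/HCl buffer pH 1.4 containing D2O, held at 37 °C. 31P NMR spectra taken at 15 min, 1 h or 24 h intervals, about every 24 h in multi-day runs. Hydrolysis rate taken from change in integration of one starting-material phosphate signal over time, fit to a pseudo-first-order model.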

[2] = Drug degradation in KCl/HCl buffer assessed as inorganic phosphate formation by 31P-NMR analysis at pH 1.4; format: physicochemical; outline: as §1

[BH3-][P@@](=O)(OC[C@H]1O[C@@H](n2cc(OC)c(=O)[nH]c2=O)[C@H](O)[C@@H]1O)OP(=O)([O-])[O-].[Na+].[Na+].[Na+]
Drug degradation [1]: Active
Drug degradation [2]: Active

From ChEMBL document CHEMBL2086311, “UDP made a highly promising stable, potent, and selective P2Y6-receptor agonist upon introduction of a boranophosphate moiety” (Bioorg Med Chem, 2012)
